Measurements published in publication PMC9924099 (Journal of medicinal chemistry, 2021).
Like-named read-outs stand apart in the source and are kept apart here.

Key:
[1] = system: p53^R280K MDA-MB-231 cells; experiment: WST-1 cell proliferation assay; type: cell-based, human; settings: for inhibition of cell proliferation (in words): MDA-MB-231, 24 h or 72 h; for IC50: Homo sapiens, read-out: IC50, inhibition of cell proliferation
[2] = target: p53^R273H in MDA-MB-468 cells (Homo sapiens, UniProt P04637, R273H); experiment: Western blot of p53 expression; type: cell-based; settings: MDA-MB-468, 6 μM or 12 μM, 24 h
In short: (§1)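 Cells were treated 24 h with 6 μM or 12 μM test compound or DMSO and lysed in NP-40/Tris-Cl pH 8.0 buffer with protease inhibitors. Load on 4–12% SDS-PAGE was 20 μg for MDA-MB-231 and MDA-MB-468 or 50 μg for MCF-7. After PVDF transfer, blots were probed with p53 DO-1 antibody, reprobed for GAPDH as loading control and developed by ECL.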

WT p53 in MCF-7 cells = WT p53 in MCF-7 cells (Homo sapiens, UniProt P04637); experiment: Western blot of p53 expression; type: cell-based; settings: MCF-7, 6 μM or 12 μM, 24 h
In short: as §1

[3] = system: p53^R273H MDA-MB-468 cells; experiment: Annexin V staining; type: cell-based, human; settings: MDA-MB-468, 6 μM or 12 μM, 24 h
[4] = target: p53^R280K in MDA-MB-231 cells (Homo sapiens, UniProt P04637, R280K); experiment: Western blot of p53 expression; type: cell-based; settings: MDA-MB-231, 6 μM or 12 μM, 24 h
In short: as §1

[5] = system: p53^R280K MDA-MB-231 cells; experiment: Annexin V staining; type: cell-based, human; settings: MDA-MB-231, 6 μM or 12 μM, 24 h
WT p53 MCF-7 cells [6] = experiment: Annexin V staining; type: cell-based, human; settings: MCF-7, 24 h
In short: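 After 24 h exposure to test compound or DMSO, MCF-7 cells (RPMI 1640, 10% FBS, 1% penicillin/streptomycin, 1% L-glutamine) were scraped, PBS-washed and taken up in Annexin V binding buffer. They were stained with fluorochrome-conjugated Annexin V for 15 min at RT in the dark, then PI staining solution was added. Flow cytometry read-out; % Annexin V-positive cells expressed relative to DMSO.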

Log P determination = type: physicochemical; settings: octanol/sodium phosphate buffer (pH 7.4)
WT p53 MCF-7 cells [7] = experiment: WST-1 cell proliferation assay; type: cell-based, human; settings: MCF-7, 24 h or 72 h; compared to mutant p53 cells
In short: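 WST-1 assay. Test compound in DMSO was added to cells at 40,000 cells/ml, giving 1% DMSO final, and plated at 4,000 cells/well in duplicate; medium-only wells served as background. Incubation was 24 h or 72 h at 37 °C, then WST-1 for 2 h and OD450 read. Proliferation is expressed as % of DMSO control; triplicate experiments. MCF-7 grown in RPMI 1640, MDA-MB-436 in DMEM.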

[8] = system: p53^R273H MDA-MB-468 cells; experiment: WST-1 cell proliferation assay; type: cell-based, human; settings: MDA-MB-468, 24 h or 72 h

Structure (SMILES)	inhibition of cell proliferation (in words) [1]	mutant p53 expression (western blot) [2]	WT p53 expression (western blot) (WT p53 in MCF-7 cells)	mutant p53 expression (western blot) [4]	increase in Annexin V stained cells compared to DMSO (WT p53 MCF-7 cells [6])	inhibition of cell proliferation / sensitivity (in words) (WT p53 MCF-7 cells [7])	also measured
CC(C)(COC12CC3CC(CC(C3)C1)C2)N=C=S [Ad-ITC 9, 1-(2-Isothiocyanato-2-methylpropoxy)adamantane]	not active in vitro	–	–	–	–	–	–
S=C=Nc1ccc(C23CC4CC(CC(C4)C2)C3)cc1 [Ad-ITC 7, 1-(4-Isothiocyanatophenyl)adamantane]	significantly less potent than Ad-ITCs 3, 5, and 6	–	–	–	–	–	–
S=C=NC12CC3CC(CC(C3)C1)C2 [Ad-ITC 1, 1-Isothiocyanatoadamantane]	failed to show any significant inhibition of cell proliferation	no depletion	did not decrease WT p53 expression	no depletion	did not display any significant increase	–	increase in Annexin V stained cells compared to DMSO [3]: did not induce significant increase in apoptosis; increase in Annexin V stained cells compared to DMSO [5]: did not induce significant increase in apoptosis
S=C=NCCOC12CC3CC(CC(C3)C1)C2 [Ad-ITC 8, 1-(2-Isothiocyanatoethoxy)adamantane]	not active in vitro	–	–	–	–	–	logP at 18 h (Log P determination): 4.42
S=C=NCCC12CC3CC(CC(C3)C1)C2 [Ad-ITC 5, 1-Isothiocyanato-2-(adamantan-1-yl)ethane]	–	differential decrease in the expression of mutant p53	did not decrease WT p53 expression	differential decrease in the expression of mutant p53	did not display any significant increase	did not inhibit MCF-7 cell proliferation	IC50 ([1]; MDA-MB-231, 24 h): 24 to 48 µM; IC50 ([1]; MDA-MB-231, 72 h): 12 to 24 µM; logP at 18 h (Log P determination): 4.76
O=C(CC12CC3CC(CC(C3)C1)C2)N=C=S [Ad-ITC 12, 2-(Adamantan-1-yl)acetyl isothiocyanate]	failed to inhibit the cell proliferation	–	–	–	–	–	–
C1C2CC3CC1CC(C2)C3 [adamantane, Adamantane, reference compound]	did not inhibit MDA-MB-231 cells proliferation	–	–	–	–	did not inhibit MCF-7 cell proliferation	inhibition of cell proliferation (in words) [8]: did not inhibit MDA-MB-468 cells proliferation
O=C1CNC(=S)N1CCC12CC3CC(CC(C3)C1)C2 [Ad-compound 13, 3-(2-(Adamantan-1-yl)ethyl)-2-thioxoimidazolidin-4-one]	did not inhibit the proliferation	failed to affect mutant p53 expression	did not decrease WT p53 expression	failed to affect mutant p53 expression	did not display any significant increase	did not inhibit MCF-7 cell proliferation	increase in Annexin V stained cells compared to DMSO [3]: did not induce significant increase in apoptosis; inhibition of cell proliferation (in words) [8]: did not inhibit MDA-MB-468 cells proliferation; increase in Annexin V stained cells compared to DMSO [5]: did not induce significant increase in apoptosis
CC12CC3CC(C)(C1)CC(N=C=S)(C3)C2 [Ad-ITC 11, 1-Isothiocyanato-3,5-dimethyladamantane]	failed to show any significant inhibition of cell proliferation	–	–	–	–	–	–
S=C=NC1C2CC3CC(C2)CC1C3 (stereo not shown) [Ad-ITC 2, 2-Isothiocyanatoadamantane]	failed to show any significant inhibition of cell proliferation	–	–	–	–	–	–
CCCC(CN=C=S)C1C2CC3CC(C2)CC1C3 (stereo not shown) [Ad-ITC 10, 2-(1-Isothiocyanatopentan-2-yl)adamantane]	did not show any significant inhibition	–	–	–	–	–	–
CC(N=C=S)C12CC3CC(CC(C3)C1)C2 (stereo not shown) [Ad-ITC 4, 1-Isothiocyanato-1-(adamantan-1-yl)ethane]	did not show any significant inhibition	–	–	–	–	–	–
S=C=NCC12CC3CC(CC(C3)C1)C2 [Ad-ITC 3, 1-Isothiocyanatomethyladamantane]	dose-dependent activity	differential decrease in the expression of mutant p53	did not decrease WT p53 expression	differential decrease in the expression of mutant p53	did not display any significant increase	remarkably less sensitive	IC50 ([1]; MDA-MB-231, 24 h): 24 to 48 µM; IC50 ([1]; MDA-MB-231, 72 h): 24 to 48 µM; increase in Annexin V stained cells compared to DMSO [3]: 2.0-5.1 fold; increase in Annexin V stained cells compared to DMSO [5]: 2.0-5.1 fold
